Source: ChEMBL document CHEMBL1141790, “Sodwanone S, a triterpene from the marine sponge Axinella weltneri” (J Nat Prod, 2005)
Converted amounts (≈) assume the structure as drawn.

Assays:
Type in all cases: functional, cell-based
[1] = Cytotoxicity against human IGROV cells by SRB assay
Outline: (§1)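 Compounds were run across a panel of 13 human tumor cell lines. Potency is expressed as IC50 in μg/mL.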

[2] = Cytotoxicity against human ecteinascidin-743-resistant IGROV cells by SRB assay; outline: as §1
[3] = system: SK-BR-3; assay: Cytotoxicity against human SKBR3 cells by SRB assay; outline: as §1
[4] = system: SK-MEL-28; assay: Cytotoxicity against human SK-MEL-28 cells by SRB assay; outline: as §1
[5] = system: LNCaP; assay: Cytotoxicity against human LNCAP cells by SRB assay; outline: as §1
[6] = system: A549; assay: Cytotoxicity against human A549 cells by SRB assay; outline: as §1
[7] = system: PANC-1; assay: Cytotoxicity against human PANC1 cells by SRB assay; outline: as §1
[8] = system: HT-29; assay: Cytotoxicity against human HT-29 cells by SRB assay; outline: as §1
[9] = system: LoVo; assay: Cytotoxicity against human LoVo cells by SRB assay; outline: as §1
[10] = system: LoVo; assay: Cytotoxicity against human doxorubicin-resistant LoVo cells by SRB assay; outline: as §1
[11] = system: HeLa; assay: Cytotoxicity against human HeLa cells by SRB assay; outline: as §1
[12] = system: HeLa; assay: Cytotoxicity against human aplidine-resistant HeLa cells by SRB assay; outline: as §1
[13] = system: DU-145; assay: Cytotoxicity against human DU145 cells by SRB assay; outline: as §1

SMILES | IC50 [1] [µg/mL] | IC50 [2] [µg/mL] | IC50 [3] [µg/mL] | IC50 [4] [µg/mL] | IC50 [5] [µg/mL] | IC50 [6] [µg/mL] | IC50 [7] [µg/mL] | IC50 [8] [µg/mL] | IC50 [9] [µg/mL] | IC50 [10] [µg/mL] | IC50 [11] [µg/mL] | IC50 [12] [µg/mL] | IC50 [13] [µg/mL]
CC1=C(CC[C@H]2[C@]3(C)CCC(=O)C(C)(C)O[C@H]3CC[C@]2(C)O)[C@@]2(C)CCC(=O)C(C)(C)C2=C(O)C1=O [SODWANONE A] | 1.7 (≈ 3.4 µM) | 0.068 (≈ 0.136 µM) | > 10 | 7.5 (≈ 15 µM) | 3.8 (≈ 7.59 µM) | 3.5 (≈ 6.99 µM) | 0.7 (≈ 1.4 µM) | > 10 | 8.5 (≈ 17 µM) | 0.3 (≈ 0.599 µM) | 2.1 (≈ 4.19 µM) | 2.9 (≈ 5.79 µM) | 1.8 (≈ 3.6 µM)
CC1=C(CC[C@@H]2[C@@]3(CC[C@@H]4OC(C)(C)C(=O)CC[C@]42C)CO3)[C@@]2(C)CCC(=O)C(C)(C)C2=C(O)C1=O [SODWANONE G] | 5 (≈ 10 µM) | 2.7 (≈ 5.41 µM) | > 10 | > 10 | 4.3 (≈ 8.62 µM) | > 10 | 3.1 (≈ 6.22 µM) | > 10 | > 10 | 2.7 (≈ 5.41 µM) | 5.4 (≈ 10.8 µM) | 4.2 (≈ 8.42 µM) | > 10
C[C@H]1CC[C@@H]2OC(C)(C)[C@@H](O)CC=C2[C@@]1(C)CC[C@H]1[C@]2(C)CCC(=O)C(C)(C)O[C@H]2CC[C@]1(C)O [SODWANONE S] | > 10 | 4.7 (≈ 9.58 µM) | 3.8 (≈ 7.74 µM) | 6.5 (≈ 13.2 µM) | 5 (≈ 10.2 µM) | > 10 | 4.1 (≈ 8.35 µM) | > 10 | 6.9 (≈ 14.1 µM) | 3.3 (≈ 6.72 µM) | > 10 | > 10 | > 10
